Published values of several laboratories.
Compare with care: the assays were run in different laboratories.
Target: Sodium-dependent noradrenaline transporter (SLC6A2, Homo sapiens, UniProt P23975)

O[C@@H]1[C@H](O)[C@@H]2C[C@@H]2[C@H]1n1cnc2c(NCCc3ccccc3)nc(C#Cc3ccccc3)nc21  Ki (ligand displacement, radioligand): 2800 nM
CNc1nc(C#Cc2ccc(Cl)s2)nc2c1ncn2[C@H]1[C@H](O)[C@H](O)[C@]2(C(=O)OC)C[C@H]12  Ki (ligand displacement, radioligand; cell membranes): > 10000 nM
Clc1ccc(CC2CCN(CCCCn3nnnc3C(c3ccccc3)c3ccccc3)CC2)cc1Cl  IC50 (transporter uptake, inhibitor): 724 nM
CCN(CC)c1ccc(C2Nc3ccc(C(=O)c4ccccc4)cc3NC3=C2C(=O)CC(C)(C)C3)cc1 (stereo not drawn)  Ki (cell-free assay, radioligand): 4860 nM
Clc1ccc(C(c2ccccc2)c2nnnn2CCCN2CCC(Cc3ccccc3)CC2)cc1 (stereo not drawn)  IC50 (transporter uptake, inhibitor): 174 nM
CCOC(=O)[C@@]12C[C@@H]1[C@@H](n1ccc3c(NC)nc(C#Cc4ccc(Cl)s4)nc31)[C@H](O)[C@@H]2O  IC50 (transporter uptake, inhibitor, radiometric): > 10000 nM
OCCCN1CC[C@@H]2C[C@H]1c1cc(-c3ccc(C(F)(F)F)cc3)ccc12  Ki (ligand displacement, radioligand): 405 nM
CCn1c(-c2nc3cc(C(=O)N4CCC[C@@H](N)C4)cc(OC)c3n2C)cc2cccnc21  IC50 (transporter uptake, inhibitor): 31600 nM
Clc1ccc(C(c2ccccc2)c2nnnn2CCCCN2CCC(CCc3ccccc3)CC2)cc1 (stereo not drawn)  IC50 (transporter uptake, inhibitor): 424 nM
CCn1c(-c2nc3ccc(C(=O)N4CCCC(N)C4)cc3n2C)cc2ccccc21 (stereo not drawn)  IC50 (transporter uptake, inhibitor): 39800 nM
Clc1ccc(C(c2ccc(Cl)cc2)c2nnnn2CCCCN2CCC(Cc3ccccc3)CC2)cc1  IC50 (transporter uptake, inhibitor): 469 nM
CCCCN1CCC(COC(=O)c2ccc(N)c(OCF)c2)CC1  Ki (cell-free assay, radioligand): 1400 nM
CNC(=O)[C@@]12C[C@@H]1[C@@H](n1cnc3c(NCc4cccc(Cl)c4)nc(C#Cc4ccccc4)nc31)[C@H](O)[C@@H]2O  Ki (ligand displacement, radioligand): 3160 nM
CCOC(=O)[C@@]12C[C@@H]1[C@@H](n1cnc3c(NC)nc(C#Cc4ccc(Cl)s4)nc31)[C@H](O)[C@@H]2O  Ki (ligand displacement, radioligand; cell membranes): > 8400 nM
CCC(C)C(=O)[C@]12C(=O)[C@](CC=C(C)C)(C[C@H](CC=C(C)C)[C@@]1(C)CCC=C(C)C)C(=O)C(CC=C(C)C)=C2O (stereo partly drawn)  Ki (ligand displacement, radioligand; cell membranes): 7320 nM
